This is an account of results in ChEMBL document CHEMBL1126568, “Nucleosides and nucleotides. 122. 2'-C-cyano-2'-deoxy-1-beta-D-arabinofuranosylcytosine and its derivatives. A new class of nucleoside with a broad antitumor spectrum” (J Med Chem, 1993).

One experiment has as its system QG-95. The experiment can be described thus: Tested in vitro against QG-95 human squamous cell carcinoma. The class given is functional, cell-based. In short, it runs like this:
(§1)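 MTT growth assay: 2 × 10³ cells/well exposed to compound or left untreated for 72 h. MTT then added for 4 h more; formazan dissolved in DMSO and OD read at 540 nm. % inhibition = [1 − OD sample/OD control] × 100. IC₅₀ (μM) is the concentration giving 50% growth inhibition. Single-concentration inhibition measured at 100 μg/mL.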

In experiment [1] the test system is Mus musculus. As to the kind of experiment: Percent treated was determined after administration at 100 mg/kg orally. The class given is functional. Conditions: route oral. An outline of the steps: (§2)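 Female BDF₁ mice bearing subcutaneous M5076 (10⁶ cells, axillary). Oral dosing in saline or 5% DMA/0.5% CMC on days 1, 4, 7, 10, 13 and 16. Groups of six (three at 400 mg/kg), nine untreated controls. T/C (%) = median survival day of treated/median survival day of untreated controls × 100; 60-day survivors also recorded.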

Experiment [2] concerns Mus musculus. As to the kind of experiment: Tested for 60-day survivors after administration at 300 mg/kg orally in M5076 mouse reticulum cell sarcoma. Particulars: route oral. The class given is functional. In short, it runs like this: (§3)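 Female BD2F1 mice were implanted s.c. with 1 × 10^6 M5076 cells and dosed orally on days 1, 4, 7, 10, 13 and 16. Vehicle was saline or 5% DMA in 0.5% CMC. Groups had six mice (three at 400 mg/kg), with nine untreated controls. The number of mice alive at 60 days was counted.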

Experiment [3] relates to Mus musculus. As to the kind of experiment: Weight change in M5076 mouse reticulum cell sarcoma after administration at 400 mg/kg orally. Conditions: route oral. The class given is functional. An outline of the steps:
(§4)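 Female BDF₁ mice with subcutaneous axillary M5076 (10⁶ cells), oral dosing on days 1, 4, 7, 10, 13 and 16 in saline or 5% DMA/0.5% CMC. Body weight change (g) = mean weight on day 20 minus mean weight on day 1.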

For a further experiment, the system named is KKLS. The experiment can be described thus: Tested in vitro against KKLS human stomach adenocarcinoma. The class given is functional, cell-based. In short, it runs like this:
as §1

Experiment [4] has as its system Mus musculus. The experiment can be described thus: Weight change in M5076 mouse reticulum cell sarcoma after administration at 200 mg/kg orally. The class given is functional. Particulars: route oral. In short, it runs like this: as §4
The next experiment deals with PC-8. As to the kind of experiment: Tested in vitro against PC-8 human lung adenocarcinoma. The class given is functional, cell-based. In short, it runs like this: as §1
The subject of another experiment is HOS-TE85. As to the kind of experiment: Tested in vitro against MNNG/HOS cell line human osteosarcoma. The class given is functional, cell-based. An outline of the steps:
as §1

The test system of experiment [5] is Mus musculus. The experiment can be described thus: Percent treated was determined after administration at 400 mg/kg orally. Conditions: route oral. The class given is functional. An outline of the steps: as §2
The test system of another experiment is SW48. As to the kind of experiment: Tested in vitro against SW-48 human colon adenocarcinoma. The class given is functional, cell-based. An outline of the steps: as §1
Another experiment deals with PC-9. As to the kind of experiment: Tested in vitro against PC-9 human lung adenocarcinoma. The class given is functional, cell-based. In short, it runs like this: as §1
The subject of experiment [6] is Mus musculus. The experiment can be described thus: Weight change in M5076 mouse reticulum cell sarcoma after administration at 100 mg/kg orally. The class given is functional. Conditions: route oral. In short, it runs like this:
as §4

Experiment [7] deals with Mus musculus. As to the kind of experiment: Tested for 60-day survivors after administration at 400 mg/kg orally in M5076 mouse reticulum cell sarcoma. Conditions: route oral. The class given is functional. In short, it runs like this:
as §3

The test system of a further experiment is OST. As to the kind of experiment: Tested in vitro against OST human osteosarcoma. The class given is functional, cell-based. An outline of the steps: as §1
Experiment [8] is described as follows: Tested in vitro inhibitory activity against human oral epidermoid carcinoma KB cells. The class given is functional, cell-based. An outline of the steps: as §1
Experiment [9] deals with KATO III stomach cancer cell line. The experiment can be described thus: Tested in vitro against KATO-III human stomach adenocarcinoma. The class given is functional, cell-based. In short, it runs like this:
as §1

Experiment [10] concerns Mus musculus. As to the kind of experiment: Weight change in M5076 mouse reticulum cell sarcoma after administration at 300 mg/kg orally. The class given is functional. Conditions: route oral. In short, it runs like this:
as §4

The subject of experiment [11] is Mus musculus. As to the kind of experiment: Percent inhibition against M5076 mouse reticulum cell sarcoma after administration at 100 mg/kg orally on day 20. The class given is functional. Particulars: M5076, 480 h, route oral. In short, it runs like this:
(§5)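 M5076 cells (10⁶ viable, counted by Trypan blue exclusion) implanted subcutaneously into the axillary region of female BDF₁ mice. Drug given orally on days 1, 4, 7, 10, 13 and 16 after inoculation, in saline or in 5% dimethylacetamide/0.5% carboxymethyl cellulose. Six mice per group (three at 400 mg/kg); untreated controls, nine mice. Tumor volume = 0.5 × length × width²; inhibition (%) = (1 − Vt/Vc) × 100 on day 20.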

Another experiment concerns ST-KM-1. As to the kind of experiment: Tested in vitro against ST-KM human stomach adenocarcinoma. The class given is functional, cell-based. Conditions: ST-KM-1, Stomach. An outline of the steps: as §1
A further experiment relates to MKN-45. The experiment can be described thus: Tested in vitro against MKN-45 human stomach adenocarcinoma. The class given is functional, cell-based. Conditions: MKN-45, Stomach. In short, it runs like this: as §1
The subject of experiment [12] is Mus musculus. The experiment can be described thus: Percent inhibition against M5076 mouse reticulum cell sarcoma after administration at 400 mg/kg orally on day 20. The class given is functional. Particulars: M5076, 480 h, route oral. In short, it runs like this:
as §5

The test system of experiment [13] is Mus musculus. As to the kind of experiment: Tested for 60-day survivors after administration at 200 mg/kg orally in M5076 mouse reticulum cell sarcoma. Conditions: route oral. The class given is functional. An outline of the steps: as §3
Experiment [14] has as its system Mus musculus. As to the kind of experiment: Percent inhibition against M5076 mouse reticulum cell sarcoma after administration at 300 mg/kg orally on day 20. The class given is functional. Conditions: M5076, 480 h, route oral. An outline of the steps:
as §5

For the next experiment, the system named is A-375. As to the kind of experiment: Tested in vitro against A-375 cell line human melanoma. The class given is functional, cell-based. In short, it runs like this:
as §1

The subject of the next experiment is MCF7. As to the kind of experiment: Tested in vitro against MCF-7 human breast adenocarcinoma. The class given is functional, cell-based. An outline of the steps:
as §1

Experiment [15] relates to Mus musculus. As to the kind of experiment: Tested for 60-day survivors after administration at 100 mg/kg orally in M5076 mouse reticulum cell sarcoma. The class given is functional. Particulars: route oral. An outline of the steps: as §3
The test system of another experiment is COLO 320. The experiment can be described thus: Tested in vitro against colo-320 human colon adenocarcinoma. The class given is functional, cell-based. Particulars: COLO 320, Colon. An outline of the steps:
as §1

For a further experiment, the system named is PC-13. The experiment can be described thus: Tested in vitro against PC-13 human lung large cell carcinoma. The class given is functional, cell-based. In short, it runs like this: as §1
The subject of another experiment is HT-1080. As to the kind of experiment: Tested in vitro against HT1080 cell line human fibrosarcoma. The class given is functional, cell-based. In short, it runs like this: as §1
The subject of another experiment is L1210. As to the kind of experiment: Tested in vitro inhibitory activity against murine leukemia L1210. The class given is functional, cell-based. Particulars: Mus musculus. In short, it runs like this:
as §1

Experiment [16] has as its system Mus musculus. As to the kind of experiment: Percent treated was determined after administration at 200 mg/kg orally. The class given is functional. Conditions: route oral. An outline of the steps: as §2
In experiment [17] the test system is Mus musculus. The experiment can be described thus: Percent inhibition against M5076 mouse reticulum cell sarcoma after administration at 200 mg/kg orally on day 20. Conditions: M5076, 480 h, route oral. The class given is functional. In short, it runs like this:
as §5

The subject of experiment [18] is Mus musculus. The experiment can be described thus: Percent treated was determined after administration at 300 mg/kg orally. The class given is functional. Particulars: route oral. In short, it runs like this: as §2

Structures are written as SMILES.

Regarding `Cl.N#C[C@H]1[C@H](O)[C@@H](CO)O[C@H]1n1ccc(N)nc1=O`, the IC50 was 138 µM with QG-95; 350 µM in the experiment on KKLS; 15.9 µM in the experiment on PC-8; 23.6 µM in the experiment on HOS-TE85; above 350 µM in the experiment with SW48; 15.3 µM in the experiment on PC-9. Further, the IC50 was determined as 22.2 µM in the experiment with OST; 5.2 µM in experiment [8]; 55.6 µM in [9]; 9.71 µM with ST-KM-1; 15.9 µM with MKN-45; 1.4 µM in the experiment on A-375. Besides, the IC50 was found to be 1.75 µM in the experiment with MCF7; 1.4 µM with COLO 320; 86.8 µM with PC-13; 0.53 µM in the experiment with HT-1080; 0.53 µM in the experiment on L1210. Moreover, the T/C with Mus musculus [1] is reported as 118%; in the experiment with Mus musculus [5], 133%; in the experiment with Mus musculus [16] it was 136%; with Mus musculus [18], 120%. The Survivors with Mus musculus [2] came out at 0; in the experiment on Mus musculus [7] it was 1; in the experiment on Mus musculus [13], 2; with Mus musculus [15], 0. The Weight change in the experiment with Mus musculus [3] turned out to be 1.1 g; with Mus musculus [4] it was 2 g; with Mus musculus [6] it was 1.7 g; with Mus musculus [10], 1 g. This compound also displayed an inhibition in vivo at 100 mg/kg with Mus musculus [11] of 79%. The inhibition in vivo at 400 mg/kg with Mus musculus [12] turned out to be 99%. In addition, 300 mg/kg produced 97% inhibition in vivo with Mus musculus [14]. Further, the inhibition in vivo at 200 mg/kg in the experiment with Mus musculus [17] was 93%.

As for `CC(=O)Nc1ccn([C@@H]2O[C@H](CO)[C@@H](O)[C@@H]2C#N)c(=O)n1`, the IC50 in experiment [8] was determined as 230 µM; in the experiment on L1210, 25.3 µM.
